Source: ChEMBL document CHEMBL1129428 (J Med Chem, 1996)

How the values were obtained:
Rattus norvegicus [1] = assay: Compound was tested for anticonvulsant activity after Oral Administration into Rats by using MES screen test after 0.5h,dose 50 mg/kg; No activity was demonstarted; type: functional, organism-based; parameters: dose 50 mg/kg
Outline: (§1)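 Rats received the compound orally. […] Rats were tested in the MES screen at 0.25, 0.5, 1, 2 and 4 h. Each value is the number of rats protected out of 4. The test followed NINDS procedures.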

[2] = Partition coefficient (logP); type: physicochemical; settings: octanol/water
Outline: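 Partition between 1-octanol and buffer at pH 7.4, with solutions prepared in 1-octanol before buffer is added. Quantified by UV, using λmax and ε values measured in 1-octanol.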

Rattus norvegicus [3] = assay: Compound was tested for anticonvulsant activity after Oral Administration into Rats by using MES screen test after 1h,dose 50 mg/kg; No activity was demonstarted; type: functional, organism-based; parameters: dose 50 mg/kg; outline: as §1
Rattus norvegicus [4] = assay: Compound was tested for anticonvulsant activity after Oral Administration into Rats by using MES screen test after 2h,dose 50 mg/kg; No activity was demonstarted; type: functional, organism-based; parameters: dose 50 mg/kg; outline: as §1
Rattus norvegicus [5] = assay: Compound was tested for anticonvulsant activity after Oral Administration into Rats by using MES screen test after 0.25h,dose 50 mg/kg; No activity was demonstarted; type: functional, organism-based; parameters: dose 50 mg/kg; outline: as §1
Mus musculus [6] = assay: Anticonvulsant activity after intraperitoneal injection into mice measured in a maximal electroshock scree (MES) screen; type: functional
Rattus norvegicus [7] = assay: Compound was tested for anticonvulsant activity after Oral Administration into Rats by using MES screen test after 4h,dose 50 mg/kg; No activity was demonstarted; type: functional, organism-based; parameters: dose 50 mg/kg; outline: as §1
Rattus norvegicus [8] = assay: Compound was tested for anticonvulsant activity after Oral Administration into Rats by using MES screen test after 0.25h,dose 12.5 mg/kg; number of rats out of four which were protected; type: functional; outline: as §1
Mus musculus [9] = assay: Anticonvulsant activity after intraperitoneal injection into mice by using scPTZ screen after 0.5 hr; type: functional
Rattus norvegicus [10] = assay: Compound was tested for anticonvulsant activity after Oral Administration into Rats by using MES screen test after 1h,dose 12.5 mg/kg; number of rats out of four which were protected; type: functional; outline: as §1
Rattus norvegicus [11] = assay: Compound was tested for anticonvulsant activity after Oral Administration into rat by using MES screen test after 0.5 hr; type: functional
Outline: (§2)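 Rats dosed orally, typically at 50 mg/kg first, then mostly 12.5 mg/kg (some compounds at 30 mg/kg), and tested by maximal electroshock. Four rats per compound, scored at 0.25, 0.5, 1, 2 and 4 h as the number of rats protected out of 4.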

[12] = Compound was tested for toxicity after oral administration in rat by using neurotoxicity screen test after 2 hr; type: organism-based; settings: in vivo
Outline: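 Rat neurotoxicity after oral dosing, observed at 0.25, 0.5, 1, 2, 4, 6, 8 and 24 h (8 h omitted for one compound).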

Mus musculus [13] = assay: Toxicity after intraperitoneal injection into mice by using toxicity screen test after 0.5 hr; type: organism-based; settings: in vivo, ip
Outline: (§3)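 Mice injected intraperitoneally at 30, 100 and 300 mg/kg and examined 0.5 and 4 h afterwards. Each entry is the minimum dose giving activity (MES protection, scPTZ protection, or rotorod failure for neurotoxicity) in half or more of the mice. Activity is called absent if nothing occurs at 300 mg/kg.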

Rattus norvegicus [14] = assay: Compound was tested for anticonvulsant activity after Oral Administration into Rats by using MES screen test after 4h,dose 12.5 mg/kg; number of rats out of four which were protected; type: functional; outline: as §1
Mus musculus [15] = assay: Anticonvulsant activity after intraperitoneal injection into mice by using MES screen test after 0.5 hr; type: functional
Mus musculus [16] = assay: Anticonvulsant activity after intraperitoneal injection into mice by using scPTZ screen test after 4 hr; type: functional
Rattus norvegicus [17] = assay: Compound was tested for anticonvulsant activity after Oral Administration into Rats by using MES screen test after 2h,dose 12.5 mg/kg; number of rats out of four which were protected; type: functional; outline: as §1
Mus musculus [18] = assay: Compound was tested for toxicity after intraperitoneal injection into mice by using toxicity screen test after 4 hr; type: organism-based; settings: in vivo, ip; outline: as §3
Rattus norvegicus [19] = assay: Anticonvulsant activity after oral administration into rats; type: functional; parameters: concentration or dose not given beside the values
[20] = Protection index = TD50/ED50 (MES); type: ADME, organism-based; settings: rat, in vivo; read-out: PI
[21] = Protection index = TD50/ED50; type: ADME; settings: read-out: PI
Mus musculus [22] = assay: Anticonvulsant activity after intraperitoneal injection into mice by using MES screen test after 0.25 hr; type: functional
Rattus norvegicus [23] = assay: Compound was tested for anticonvulsant activity after Oral Administration into rat by using MES screen test after 4 hr; type: functional; outline: as §2
Rattus norvegicus [24] = assay: Compound was tested for anticonvulsant activity after Oral Administration into Rats by using MES screen test after 0.25h,dose 30 mg/kg; number of rats out of four which were protected; type: functional; outline: as §1
[25] = Compound was tested for toxicity after intraperitoneal injection into mice by using neurotoxicity screen test after 1 hr; type: organism-based; settings: mouse, in vivo, ip
Outline: (§4)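 Quantitative intraperitoneal mouse testing in the MES, scPTZ or rotorod neurotoxicity screens at the peak time given for each compound (0.25–2 h). ED50 or TD50 reported in mg/kg with 95% CI and slope (SE).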

Rattus norvegicus [26] = assay: Compound was tested for anticonvulsant activity after Oral Administration into Rats by using MES screen test after 2h,dose 30 mg/kg; number of rats out of four which were protected; type: functional; outline: as §1
Rattus norvegicus [27] = assay: Compound was tested for anticonvulsant activity after Oral Administration into Rats by using MES screen test after 1h,dose 30 mg/kg; number of rats out of four which were protected; type: functional; outline: as §1
Rattus norvegicus [28] = assay: Compound was tested for anticonvulsant activity after Oral Administration into Rats by using MES screen test after 4h,dose 30 mg/kg; number of rats out of four which were protected; type: functional; outline: as §1
[29] = Protection index = TD50/ED50 (MES); settings: mouse, in vivo; read-out: PI
Mus musculus [30] = assay: Compound was tested for anticonvulsant activity after intraperitoneal injection into mice by using scPTZ screen test after 0.25 hr; type: functional; settings: ip; outline: as §4
Rattus norvegicus [31] = assay: Compound was tested for anticonvulsant activity after Oral Administration into Rats by using MES screen test after 0.5h,dose 30 mg/kg; number of rats out of four which were protected; type: functional; outline: as §1
Rattus norvegicus [32] = assay: Compound was tested for anticonvulsant activity after Oral Administration into Rats by using MES screen test after 4h,dose 50 mg/kg; number of rats out of four which were protected; type: functional; outline: as §1
Rattus norvegicus [33] = assay: Compound was tested for anticonvulsant activity after Oral Administration into Rats by using MES screen test after 0.5h,dose 50 mg/kg; number of rats out of four which were protected; type: functional; outline: as §1
Rattus norvegicus [34] = assay: Compound was tested for anticonvulsant activity after Oral Administration into Rats by using MES screen test after 2h,dose 50 mg/kg; number of rats out of four which were protected; type: functional; outline: as §1
Rattus norvegicus [35] = assay: Compound was tested for anticonvulsant activity after Oral Administration into Rats by using MES screen test after 0.25h,dose 50 mg/kg; number of rats out of four which were protected; type: functional; outline: as §1
Rattus norvegicus [36] = assay: Compound was tested for anticonvulsant activity after Oral Administration into Rats by using MES screen test after 1 hr, dose 50 mg/kg; number of rats out of four which were protected; type: functional; outline: as §1
Rattus norvegicus [37] = assay: Compound was tested for anticonvulsant activity after Oral Administration into rat by using MES screen test after 1 hr; type: functional; outline: as §2
Rattus norvegicus [38] = assay: Compound was tested for anticonvulsant activity after Oral Administration into Rats by using MES screen test after 0.25h,dose 30 mg/kg; No activity was demonstarted; type: functional, organism-based; parameters: dose 30 mg/kg; outline: as §1

SMILES | Activity (Rattus norvegicus [1]) | logP [2] | Activity (Rattus norvegicus [3]) | Activity (Rattus norvegicus [5]) | Dose (Mus musculus [6]) | Dose (Mus musculus [9]) | Dose (Mus musculus [13]) | Dose (Mus musculus [15]) | Dose (Mus musculus [18]) | Activity (Rattus norvegicus [26]) | Activity (Rattus norvegicus [27]) | Activity (Rattus norvegicus [28]) | Activity (Rattus norvegicus [31]) | Activity (Rattus norvegicus [32]) | Activity (Rattus norvegicus [34]) | other results
NC(=O)N/N=C\c1cccc(Oc2ccccc2)c1 | No activity | 2.07 | No activity | No activity | 300 mg/kg |  |  |  |  |  |  |  |  |  |  | Activity (Rattus norvegicus [4]): No activity; Activity (Rattus norvegicus [7]): No activity
CC(=O)N/N=C/c1ccc(Oc2ccc(F)cc2)cc1 |  | 1.96 |  |  | 30 mg/kg | 100 mg/kg | 100 mg/kg | 30 mg/kg | 100 mg/kg |  |  |  |  |  |  | Activity (Rattus norvegicus [8]): 1; Activity (Rattus norvegicus [10]): 2; ED50 (Rattus norvegicus [11]): 18.7 mg/kg; TD50 at 2 h [12]: > 125 mg/kg; Activity (Rattus norvegicus [14]): 1; Dose (Mus musculus [16]): 100 mg/kg; Activity (Rattus norvegicus [17]): 2; Activity (Rattus norvegicus [19]): 4; selectivity ratio [20]: > 6.7
C/C(=N/NC(N)=O)c1ccc(Oc2ccccc2)cc1 |  |  |  |  | 100 mg/kg |  | 100 mg/kg | 30 mg/kg | 100 mg/kg | 4 | 4 | 4 | 4 |  |  | selectivity ratio [21]: 1.7; ED50 (Mus musculus [22]): 9.08 mg/kg; ED50 (Rattus norvegicus [23]): 9.73 mg/kg; Activity (Rattus norvegicus [24]): 4; TD50 at 1 h [25]: 73.5 mg/kg; selectivity ratio [29]: 8.09; ED50 (Mus musculus [30]): 43.3 mg/kg
NC(=O)N/N=C/c1ccc(Oc2ccc(Br)cc2)cc1 |  |  |  |  | 30 mg/kg |  | 300 mg/kg | 30 mg/kg | 30 mg/kg |  |  |  |  | 4 | 4 | Activity (Rattus norvegicus [33]): 4; Activity (Rattus norvegicus [35]): 1; Activity (Rattus norvegicus [36]): 4
NC(=O)N/N=C/c1ccc(Oc2ccc(Oc3ccccc3)cc2)cc1 | No activity | 1.92 | No activity | No activity | 300 mg/kg |  |  |  |  |  |  |  |  | 1 | 1 | 
C/C(=N/NC(N)=O)c1ccc(Sc2ccccc2)cc1 |  |  |  |  | 100 mg/kg | 300 mg/kg |  | 100 mg/kg |  | 4 | 4 | 4 | 4 |  |  | ED50 (Rattus norvegicus [37]): 16.6 mg/kg; Activity (Rattus norvegicus [38]): No activity
